According to ChEMBL document CHEMBL2163192, “N,N-Dimethyl-[9-(arylsulfonyl)-2,3,4,9-tetrahydro-1H-carbazol-3-yl]amines as novel, potent and selective 5-HT₆ receptor antagonists” (Bioorg Med Chem Lett, 2012):
Activity calls are given as the source filed them. No cut-off for these calls is given here.

Assays:
[1] = biological target: T1, 5-hydroxytryptamine receptor 6 (Homo sapiens, UniProt P50406); assay: Displacement of [3H]LSD from human cloned 5-HT6 receptor expressed in HeLa cells after 1 hr by scintillation counter; format: cell-based
T1 sequence (P50406 whole entry): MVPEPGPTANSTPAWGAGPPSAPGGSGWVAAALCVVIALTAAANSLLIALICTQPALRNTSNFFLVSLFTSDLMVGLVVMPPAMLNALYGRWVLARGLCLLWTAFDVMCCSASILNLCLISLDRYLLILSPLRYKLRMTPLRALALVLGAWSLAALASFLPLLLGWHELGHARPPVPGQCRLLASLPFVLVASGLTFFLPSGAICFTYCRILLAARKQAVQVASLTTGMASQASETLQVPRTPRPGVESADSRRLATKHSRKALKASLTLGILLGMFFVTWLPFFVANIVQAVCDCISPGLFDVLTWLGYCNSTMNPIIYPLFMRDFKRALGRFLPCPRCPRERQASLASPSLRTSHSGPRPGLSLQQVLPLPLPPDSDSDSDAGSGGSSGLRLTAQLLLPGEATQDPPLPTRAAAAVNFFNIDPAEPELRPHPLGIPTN

[2] = biological target: 5-hydroxytryptamine receptor 2A (Homo sapiens) (UniProt P28223); assay: Inhibition of 5-HT2A receptor at 10 uM
Chain of 5-hydroxytryptamine receptor 2A (Homo sapiens) (P28223 whole entry): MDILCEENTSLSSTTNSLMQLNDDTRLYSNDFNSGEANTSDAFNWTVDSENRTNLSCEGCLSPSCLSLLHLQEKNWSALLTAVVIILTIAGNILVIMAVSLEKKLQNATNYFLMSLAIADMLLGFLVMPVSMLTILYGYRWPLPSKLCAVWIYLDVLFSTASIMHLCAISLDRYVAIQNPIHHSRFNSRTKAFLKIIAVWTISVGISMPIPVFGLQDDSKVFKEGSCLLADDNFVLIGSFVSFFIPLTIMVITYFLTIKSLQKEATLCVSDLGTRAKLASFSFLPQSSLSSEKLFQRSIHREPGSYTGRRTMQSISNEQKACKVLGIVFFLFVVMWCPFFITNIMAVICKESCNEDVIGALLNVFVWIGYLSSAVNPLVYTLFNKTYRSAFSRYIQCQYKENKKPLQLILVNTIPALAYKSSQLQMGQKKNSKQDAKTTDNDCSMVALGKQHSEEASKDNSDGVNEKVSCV
Method in brief: (§1)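 In-house selectivity panel of related receptors and transporters; each compound tested at 1 μM and 10 μM; percent inhibition determined in duplicate and the mean of the two reported.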

[3] = biological target: Sodium-dependent serotonin transporter (Homo sapiens) (UniProt P31645); assay: Inhibition of SERT at 10 uM; method in brief: as §1
Chain of Sodium-dependent serotonin transporter (Homo sapiens) (P31645 whole entry, looked up): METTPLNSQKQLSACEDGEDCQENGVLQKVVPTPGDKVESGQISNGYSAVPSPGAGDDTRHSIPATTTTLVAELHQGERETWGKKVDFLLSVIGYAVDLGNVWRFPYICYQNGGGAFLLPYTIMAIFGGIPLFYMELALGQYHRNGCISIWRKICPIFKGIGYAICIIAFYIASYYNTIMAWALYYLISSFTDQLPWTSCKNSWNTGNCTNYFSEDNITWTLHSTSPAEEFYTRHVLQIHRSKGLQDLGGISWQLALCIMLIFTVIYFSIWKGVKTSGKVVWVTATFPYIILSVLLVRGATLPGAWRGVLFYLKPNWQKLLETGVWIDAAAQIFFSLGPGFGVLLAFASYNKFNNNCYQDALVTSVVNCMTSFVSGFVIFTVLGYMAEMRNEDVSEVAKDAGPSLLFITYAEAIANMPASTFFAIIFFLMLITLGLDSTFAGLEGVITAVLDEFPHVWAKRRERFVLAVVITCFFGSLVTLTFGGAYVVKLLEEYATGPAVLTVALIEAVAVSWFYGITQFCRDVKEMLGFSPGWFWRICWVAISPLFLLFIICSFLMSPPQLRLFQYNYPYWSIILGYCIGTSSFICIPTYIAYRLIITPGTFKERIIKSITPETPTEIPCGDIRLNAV

[4] = Volume of distribution in Wistar rat at 10 mg/kg, iv; format: ADME, organism-based; design: dose 10 mg/kg, route intravenous; settings: in vivo
Method in brief: (§2)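 Fasted male Wistar rats, n=3, single 10 mg/kg intravenous dose in water for injection (2 mL/kg); plasma concentration–time profile used for Cmax, AUC, half-life, Vd and clearance.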

[5] = biological target: 5-hydroxytryptamine receptor 2A (Homo sapiens) (UniProt P28223); assay: Inhibition of 5-HT2A receptor at 1 uM; method in brief: as §1
[6] = biological target: Histamine H3 receptor (Homo sapiens) (UniProt Q9Y5N1); assay: Inhibition of histamine H3 receptor at 1 uM; method in brief: as §1
Chain of Histamine H3 receptor (Homo sapiens) (Q9Y5N1 whole entry): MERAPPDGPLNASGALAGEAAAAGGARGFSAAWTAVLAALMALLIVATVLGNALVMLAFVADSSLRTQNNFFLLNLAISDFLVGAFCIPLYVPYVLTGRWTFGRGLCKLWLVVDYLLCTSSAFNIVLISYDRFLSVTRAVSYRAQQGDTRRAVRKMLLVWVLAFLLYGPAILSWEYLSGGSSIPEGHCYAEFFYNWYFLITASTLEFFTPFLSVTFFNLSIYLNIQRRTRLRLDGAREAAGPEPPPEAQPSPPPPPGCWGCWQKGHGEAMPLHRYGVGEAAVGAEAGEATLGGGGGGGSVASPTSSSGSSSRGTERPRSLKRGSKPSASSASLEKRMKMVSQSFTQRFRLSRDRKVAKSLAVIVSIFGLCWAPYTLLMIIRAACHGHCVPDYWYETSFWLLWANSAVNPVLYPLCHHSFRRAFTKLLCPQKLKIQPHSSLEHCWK

CYP2C19 = CYP2C19 (Homo sapiens, UniProt P33261); assay: Inhibition of human CYP2C19 at 3 uM; format: ADME
Chain of CYP2C19 (P33261 whole entry, canonical isoform): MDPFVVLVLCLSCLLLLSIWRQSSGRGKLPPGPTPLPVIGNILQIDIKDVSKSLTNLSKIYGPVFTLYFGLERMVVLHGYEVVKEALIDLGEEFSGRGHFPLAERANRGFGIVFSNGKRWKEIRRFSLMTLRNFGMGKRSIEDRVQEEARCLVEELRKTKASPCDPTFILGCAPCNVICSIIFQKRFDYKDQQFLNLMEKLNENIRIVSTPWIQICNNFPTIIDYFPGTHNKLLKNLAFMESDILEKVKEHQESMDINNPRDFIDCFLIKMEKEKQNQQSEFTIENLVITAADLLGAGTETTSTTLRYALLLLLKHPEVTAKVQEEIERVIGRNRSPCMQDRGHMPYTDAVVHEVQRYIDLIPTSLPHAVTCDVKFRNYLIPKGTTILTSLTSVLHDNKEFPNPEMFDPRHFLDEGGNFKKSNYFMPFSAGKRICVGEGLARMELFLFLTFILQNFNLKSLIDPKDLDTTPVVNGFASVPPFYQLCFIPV
Method in brief: (§3)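 Isoform-selective inhibition assays using heterologously expressed human CYP enzymes; compounds tested at 3 μM; percent inhibition reported.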

[7] = biological target: T1, 5-hydroxytryptamine receptor 6; assay: Antagonist activity at human recombinant 5-HT6 receptor expressed in CHO cells assessed as inhibition of 5-HT-stimulated cAMP accumulation after 4 hrs by luciferase reporter gene assay; format: functional, cell-based
Method in brief: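 Cell-based, non-radioactive reporter gene assay measuring antagonism of 5-HT-stimulated cAMP formation at human 5-HT6 receptor; IC50 and Kb values determined in duplicate.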

[8] = biological target: D(2) dopamine receptor (Homo sapiens) (UniProt P14416); assay: Inhibition of dopamine D2 receptor at 10 uM; method in brief: as §1
Chain of D(2) dopamine receptor (Homo sapiens) (P14416 whole entry): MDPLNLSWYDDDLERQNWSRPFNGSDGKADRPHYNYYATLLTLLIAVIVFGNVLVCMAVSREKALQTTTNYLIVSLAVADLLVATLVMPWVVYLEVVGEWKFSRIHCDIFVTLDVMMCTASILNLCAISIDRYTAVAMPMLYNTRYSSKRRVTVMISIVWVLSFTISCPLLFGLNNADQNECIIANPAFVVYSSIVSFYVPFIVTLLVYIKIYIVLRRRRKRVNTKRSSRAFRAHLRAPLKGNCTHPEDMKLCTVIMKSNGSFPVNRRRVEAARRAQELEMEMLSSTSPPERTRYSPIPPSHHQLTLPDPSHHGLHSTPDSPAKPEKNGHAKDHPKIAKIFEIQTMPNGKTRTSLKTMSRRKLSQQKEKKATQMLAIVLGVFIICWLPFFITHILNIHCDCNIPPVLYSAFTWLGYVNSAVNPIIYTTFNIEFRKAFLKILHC

CYP3A4 = CYP3A4 (Homo sapiens, UniProt P08684); assay: Inhibition of human CYP3A4 at 3 uM; format: ADME; method in brief: as §3
Chain of CYP3A4 (P08684 whole entry): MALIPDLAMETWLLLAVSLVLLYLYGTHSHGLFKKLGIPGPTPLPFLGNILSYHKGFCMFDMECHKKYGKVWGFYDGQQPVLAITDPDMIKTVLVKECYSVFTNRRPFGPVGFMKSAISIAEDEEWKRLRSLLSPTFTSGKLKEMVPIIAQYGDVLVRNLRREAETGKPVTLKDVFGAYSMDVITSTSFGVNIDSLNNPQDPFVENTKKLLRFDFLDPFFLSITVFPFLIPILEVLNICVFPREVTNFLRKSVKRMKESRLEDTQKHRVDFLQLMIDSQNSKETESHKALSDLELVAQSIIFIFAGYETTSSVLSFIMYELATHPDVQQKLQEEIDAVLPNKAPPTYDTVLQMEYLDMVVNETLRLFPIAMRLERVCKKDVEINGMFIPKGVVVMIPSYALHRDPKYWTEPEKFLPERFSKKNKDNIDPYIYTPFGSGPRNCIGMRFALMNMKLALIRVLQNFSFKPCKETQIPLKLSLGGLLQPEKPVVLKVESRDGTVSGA

[9] = Cmax in Wistar rat at 10 mg/kg, iv; format: ADME, organism-based; design: dose 10 mg/kg, route intravenous; settings: in vivo; method in brief: as §2
[10] = Drug metabolism in rat liver microsomes; format: ADME, Microsome; settings: read-out: Drug metabolism
[11] = AUC in Wistar rat at 10 mg/kg, po; format: ADME, organism-based; design: dose 10 mg/kg, route oral; settings: plasma
Method in brief: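 Fasted male Wistar rats (n = 3) received a single oral dose of 10 mg/kg in water for injection. AUC is given in ng.hr/mL as part of a pharmacokinetic profile that also includes Cmax, t1/2, Vd and clearance, and uses an i.v. 10 mg/kg arm to derive oral bioavailability.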

[12] = Half life in Wistar rat at 10 mg/kg, iv; format: ADME, organism-based; design: dose 10 mg/kg, route intravenous; settings: in vivo; method in brief: as §2
[13] = biological target: Histamine H4 receptor (Homo sapiens) (UniProt Q9H3N8); assay: Inhibition of histamine H4 receptor at 10 uM; method in brief: as §1
Chain of Histamine H4 receptor (Homo sapiens) (Q9H3N8 whole entry): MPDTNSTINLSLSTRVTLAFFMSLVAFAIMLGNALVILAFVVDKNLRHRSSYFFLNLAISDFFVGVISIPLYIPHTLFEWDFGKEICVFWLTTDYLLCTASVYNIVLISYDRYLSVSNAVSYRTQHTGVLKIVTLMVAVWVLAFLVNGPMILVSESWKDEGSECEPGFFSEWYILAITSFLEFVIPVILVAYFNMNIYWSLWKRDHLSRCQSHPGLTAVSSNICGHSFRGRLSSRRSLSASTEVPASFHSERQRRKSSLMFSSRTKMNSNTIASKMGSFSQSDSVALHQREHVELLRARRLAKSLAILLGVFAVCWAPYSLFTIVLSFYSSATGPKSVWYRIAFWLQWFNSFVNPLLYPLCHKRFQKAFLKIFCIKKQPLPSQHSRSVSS

[14] = biological target: Histamine H4 receptor (Homo sapiens) (UniProt Q9H3N8); assay: Inhibition of histamine H4 receptor at 1 uM; method in brief: as §1
[15] = biological target: D(2) dopamine receptor (Homo sapiens) (UniProt P14416); assay: Inhibition of dopamine D2 receptor at 1 uM; method in brief: as §1
[16] = biological target: Sodium-dependent dopamine transporter (Homo sapiens) (UniProt Q01959); assay: Inhibition of DAT at 10 uM; method in brief: as §1
Chain of Sodium-dependent dopamine transporter (Homo sapiens) (Q01959 whole entry): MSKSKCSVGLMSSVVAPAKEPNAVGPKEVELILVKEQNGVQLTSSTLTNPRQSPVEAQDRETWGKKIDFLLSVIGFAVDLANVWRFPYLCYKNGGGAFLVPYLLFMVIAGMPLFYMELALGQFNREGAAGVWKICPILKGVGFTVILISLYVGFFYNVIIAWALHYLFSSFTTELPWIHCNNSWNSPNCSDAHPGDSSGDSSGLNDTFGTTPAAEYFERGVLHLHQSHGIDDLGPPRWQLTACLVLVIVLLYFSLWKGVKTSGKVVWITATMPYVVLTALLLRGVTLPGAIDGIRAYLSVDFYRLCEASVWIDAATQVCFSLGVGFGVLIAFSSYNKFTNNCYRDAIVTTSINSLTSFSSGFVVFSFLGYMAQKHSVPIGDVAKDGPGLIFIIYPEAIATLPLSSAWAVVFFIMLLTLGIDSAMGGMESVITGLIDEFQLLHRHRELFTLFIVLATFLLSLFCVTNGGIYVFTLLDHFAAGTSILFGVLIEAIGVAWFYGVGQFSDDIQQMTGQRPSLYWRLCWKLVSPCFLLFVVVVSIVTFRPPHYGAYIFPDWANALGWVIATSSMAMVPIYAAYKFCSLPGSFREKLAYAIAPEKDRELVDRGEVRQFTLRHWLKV

[17] = biological target: T2, 5-hydroxytryptamine receptor 1A (Homo sapiens) (UniProt P08908); assay: Inhibition of 5-HT1A receptor at 10 uM; method in brief: as §1
T2 sequence (whole entry): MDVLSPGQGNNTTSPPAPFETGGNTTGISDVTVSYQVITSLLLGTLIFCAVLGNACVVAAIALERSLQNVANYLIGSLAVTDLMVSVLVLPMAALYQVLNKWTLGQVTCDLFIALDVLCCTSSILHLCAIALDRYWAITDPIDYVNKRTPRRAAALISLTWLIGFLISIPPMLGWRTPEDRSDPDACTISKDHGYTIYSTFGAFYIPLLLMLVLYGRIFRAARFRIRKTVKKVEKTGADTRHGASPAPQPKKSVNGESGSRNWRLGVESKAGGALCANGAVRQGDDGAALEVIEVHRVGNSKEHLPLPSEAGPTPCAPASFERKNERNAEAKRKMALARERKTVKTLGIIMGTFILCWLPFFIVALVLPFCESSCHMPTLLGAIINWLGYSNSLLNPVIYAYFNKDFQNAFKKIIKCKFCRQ

[18] = biological target: Sodium-dependent dopamine transporter (Homo sapiens) (UniProt Q01959); assay: Inhibition of DAT at 1 uM; method in brief: as §1
[19] = Oral bioavailability in Wistar rat at 10 mg/kg; format: ADME, organism-based; settings: in vivo
Method in brief: (§4)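 Fasted male Wistar rats, n=3, given 10 mg/kg orally in water for injection (10 mL/kg); plasma Cmax, half-life, Vd and clearance derived, with bioavailability from comparison against the 10 mg/kg iv arm.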

[20] = Cmax in Wistar rat at 10 mg/kg, po; format: ADME, organism-based; design: dose 10 mg/kg, route oral; settings: in vivo; method in brief: as §4
[21] = biological target: Sodium-dependent serotonin transporter (Homo sapiens) (UniProt P31645); assay: Inhibition of SERT at 1 uM; method in brief: as §1
[22] = Clearance in Wistar rat at 10 mg/kg, iv; format: ADME, organism-based; design: dose 10 mg/kg, route intravenous; settings: in vivo; method in brief: as §2
Rattus norvegicus [23] = assay: Cognitive enhancing effect in Wistar rat assessed as increase in time send on novel object at 1 to 10 mg/kg, po after 60 mins by novel object recognition test; format: functional, organism-based
Method in brief: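 Novel object recognition in rats with 24-h delay procedure; 1, 3 and 10 mg/kg given orally in water for injection (2 mL/kg) 60 min before test; time exploring novel versus familiar object compared by paired t test, n = 8–10/group.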

CYP2D6 = CYP2D6 (Homo sapiens, UniProt P10635); assay: Inhibition of human CYP2D6 at 3 uM; format: ADME; method in brief: as §3
Chain of CYP2D6 (P10635 whole entry): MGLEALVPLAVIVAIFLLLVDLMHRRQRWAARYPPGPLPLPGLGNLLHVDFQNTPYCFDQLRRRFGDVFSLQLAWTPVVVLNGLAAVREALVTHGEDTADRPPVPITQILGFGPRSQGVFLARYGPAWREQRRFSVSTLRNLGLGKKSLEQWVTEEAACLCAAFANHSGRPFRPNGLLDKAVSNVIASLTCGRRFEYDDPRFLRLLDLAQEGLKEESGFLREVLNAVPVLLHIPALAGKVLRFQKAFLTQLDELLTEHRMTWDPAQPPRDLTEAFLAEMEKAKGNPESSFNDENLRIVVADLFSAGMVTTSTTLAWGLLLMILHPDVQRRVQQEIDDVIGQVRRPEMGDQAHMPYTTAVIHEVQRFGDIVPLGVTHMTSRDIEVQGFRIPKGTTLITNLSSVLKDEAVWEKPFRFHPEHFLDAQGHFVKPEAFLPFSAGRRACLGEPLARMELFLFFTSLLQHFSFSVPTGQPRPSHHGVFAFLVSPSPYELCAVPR

[24] = biological target: Histamine H3 receptor (Homo sapiens) (UniProt Q9Y5N1); assay: Inhibition of histamine H3 receptor at 10 uM; method in brief: as §1
[25] = Drug metabolism in human liver microsomes; format: ADME, Microsome; settings: read-out: Drug metabolism
[26] = Clearance in Wistar rat at 10 mg/kg, po; format: ADME, organism-based; design: dose 10 mg/kg, route oral; settings: in vivo; method in brief: as §4
[27] = Ratio of drug level in brain to plasma in Wistar rat at 10 mg/kg, po; format: ADME, organism-based; design: dose 10 mg/kg, route oral; settings: read-out: BPR
[28] = biological target: T3, Alpha-1B adrenergic receptor (Homo sapiens) (UniProt P35368); assay: Inhibition of alpha1B adrenergic receptor at 10 uM; method in brief: as §1
T3 sequence (whole entry): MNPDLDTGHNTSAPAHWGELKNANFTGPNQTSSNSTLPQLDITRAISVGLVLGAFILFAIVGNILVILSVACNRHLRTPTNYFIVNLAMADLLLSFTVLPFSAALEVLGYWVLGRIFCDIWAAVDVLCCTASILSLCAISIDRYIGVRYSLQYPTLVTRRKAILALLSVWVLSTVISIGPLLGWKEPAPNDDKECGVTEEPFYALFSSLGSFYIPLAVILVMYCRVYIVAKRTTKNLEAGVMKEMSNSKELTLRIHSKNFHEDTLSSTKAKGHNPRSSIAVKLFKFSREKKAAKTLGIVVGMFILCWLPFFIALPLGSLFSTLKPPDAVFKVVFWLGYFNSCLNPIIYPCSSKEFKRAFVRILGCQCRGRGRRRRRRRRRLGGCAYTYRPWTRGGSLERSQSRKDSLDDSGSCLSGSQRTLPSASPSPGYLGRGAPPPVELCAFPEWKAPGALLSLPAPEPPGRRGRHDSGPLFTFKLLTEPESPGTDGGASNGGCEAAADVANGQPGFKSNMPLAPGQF

[29] = AUC in Wistar rat at 10 mg/kg, iv; format: ADME, organism-based; design: dose 10 mg/kg, route intravenous; settings: plasma; method in brief: as §2
Rattus norvegicus [30] = assay: Volume of distribution in Wistar rat at 10 mg/kg, po; format: ADME, organism-based; design: dose 10 mg/kg, route oral; settings: in vivo; method in brief: as §4
[31] = Half life in Wistar rat at 10 mg/kg, po; format: ADME, organism-based; design: dose 10 mg/kg, route oral; settings: in vivo; method in brief: as §4
[32] = biological target: T3, Alpha-1B adrenergic receptor (Homo sapiens); assay: Inhibition of alpha1B adrenergic receptor at 1 uM; method in brief: as §1
[33] = biological target: T2, 5-hydroxytryptamine receptor 1A (Homo sapiens); assay: Inhibition of 5-HT1A receptor at 1 uM; method in brief: as §1

`NC1CCc2[nH]c3ccc(S(=O)(=O)c4ccccc4)cc3c2C1` (configuration not stated) gave a Ki [1] of 58 nM.

`COc1ccc2c(c1)c1c(n2S(=O)(=O)c2ccccc2)CCC(N(C)C)C1` (racemic) gave an inhibition [2] of 46.7%, an inhibition [3] of 3.35% and a Vd [4] of 24.3 L/kg. For the same compound, the inhibition [5] was 8.15%, the inhibition [6] was 22.8% and the inhibition at 3 µM (CYP2C19) was 50%. The IC50 [7] was 457 nM, the Kb [7] was 4.7 nM and the inhibition [8] was 51.3%. The inhibition at 3 µM (CYP3A4) was 10%, the Cmax [9] was 928 ng/mL and the metabolised [10] was 74%. For the same compound, the AUC [11] was 544 ng·h/mL, the half-life [12] was 3.86 h and the inhibition [13] was 13.9%. It also gave an inhibition [14] of 0%, an inhibition [15] of 11% and an inhibition [16] of 6.23%. The inhibition [17] was 43.1%, the inhibition [18] was 1.48% and the bioavailability [19] was 26%. It also gave a Cmax [20] of 90 ng/mL, an inhibition [21] of 2.52% and a clearance [22] of 73.8 mL/min/kg. The Activity (Rattus norvegicus [23]) was “Active”, the inhibition at 3 µM (CYP2D6) was 50% and the inhibition [24] was 32.7%. For the same compound, the metabolised [25] was 49%, the CL/F [26] was 331 mL/min/kg and the Kp [27] was 7.6. The inhibition [28] was 5.26%, the AUC [29] was 2120 ng·h/mL and the Vd (Rattus norvegicus [30]) was 21.95 L/kg. It also gave a half-life [31] of 7.67 h, an inhibition [32] of 5.21% and an inhibition [33] of 28.3%.
